For data set [1], the system named is HT-29. Kind of data set: Inhibition of VEGF protein secretion in human HT-29 cells assessed as VEGF protein level at 30 nM after 48 hrs by ELISA (reference value: 100%). It is filed as functional. Also noted: scale not given: the % may be the effect or the level left.
Data set [2] relates to MCF7. Kind of data set: Antiproliferative activity against human MCF7 cells after 2 days by MTT assay. It is filed as functional, cell-based. The conditions noted are these: MCF7, 48 h. (In general: Formazan colour is commonly taken as a measure of viable cells.)
The test system of data set [3] is HT-29. Kind of data set: Downregulation of c-Myc gene expression in human HT-29 cells assessed as c-Myc mRNA level at 30 nM after 48 hrs by RT-PCR method (reference value: 100%). In kind it is functional. Summed up: (§1)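 HT-29 cells were taken at 70–80% confluence and seeded at 1.5 x 10^5 per well. After 24 h they were exposed to compound for 48 h. Total RNA was isolated and TaqMan RT-qPCR run for VEGF-A, c-MYC and hTERT, normalized to β-actin. Expression is given as percent of DMSO control, with at least three measurements and one-sample t-tests.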

Data set [4] deals with HEK293. Kind of data set: Antiproliferative activity against HEK293 cells after 2 days by MTT assay. It is filed as ADME, cell-based. The conditions noted are these: Homo sapiens, HEK293, 48 h.
For data set [5], the system named is HT-29. Kind of data set: Downregulation of VEGF gene expression in human HT-29 cells assessed as VEGF mRNA level at 30 nM after 48 hrs by RT-PCR method (reference value: 100%). In kind it is functional. Summed up: as §1
Data set [6] concerns HT-29. Kind of data set: Antiproliferative activity against human HT-29 cells after 2 days by MTT assay. It is filed as functional, cell-based. The conditions noted are these: HT-29, 48 h.
The test system of data set [7] is HT-29. Kind of data set: Downregulation of hTERT gene expression in human HT-29 cells assessed as hTERT mRNA level at 30 nM after 48 hrs by RT-PCR method (reference value: 100%). It is filed as functional. Summed up:
as §1

Data set [8] deals with A549. Kind of data set: Antiproliferative activity against human A549 cells after 2 days by MTT assay. It is filed as functional, cell-based. As to conditions: A549, 48 h.
The test system of data set [9] is A549. Kind of data set: Cell cycle arrest in human A549 cells assessed as accumulation at G0/G1 phase at 20 nM after 24 hrs by propidium iodide staining based flow cytometry (reference value: 73 +/- 3%). In kind it is functional. Summed up: (§2)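 A549 cells maintained in DMEM (1 g/L glucose, 2 mM glutamine, penicillin/streptomycin/amphotericin B, 10% FBS) and treated for 24 h. Cells were then fixed, RNase-treated and stained with propidium iodide. DNA content was measured by flow cytometry to give cell-cycle phase distribution, including a sub-G1 peak. Data are means (±SD) of two experiments.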

The test system of data set [10] is HT-29. Kind of data set: Downregulation of VEGF gene expression in human HT-29 cells assessed as VEGF mRNA level at 5 nM after 48 hrs by RT-PCR method (reference value: 100%). In kind it is functional. Summed up: as §1
Data set [11] relates to HT-29. Kind of data set: Inhibition of VEGF protein secretion in human HT-29 cells assessed as VEGF protein level at 5 nM after 48 hrs by ELISA (reference value: 100%). It is filed as functional. Also noted: scale not given: the % may be the effect or the level left. (In general: An ELISA detects its analyte on a solid surface through an enzyme-linked reagent.)
Data set [12] concerns A549. Kind of data set: Cell cycle arrest in human A549 cells assessed as accumulation at G2/M phase at 20 nM after 24 hrs by propidium iodide staining based flow cytometry (reference value: 11 +/- 4%). It is filed as functional. Summed up:
as §2
In general terms: A flow cytometer gives signals particle by particle.

Data set [13] deals with A549. Kind of data set: Cell cycle arrest in human A549 cells assessed as accumulation at S phase at 20 nM after 24 hrs by propidium iodide staining based flow cytometry (reference value: 15 +/- 6%). In kind it is functional. Summed up:
as §2

Data set [14] relates to HT-29. Kind of data set: Downregulation of c-Myc gene expression in human HT-29 cells assessed as c-Myc mRNA level at 5 nM after 48 hrs by RT-PCR method (reference value: 100%). It is filed as functional. Summed up:
as §1

Data set [15] has as its system A549. Kind of data set: Cell cycle arrest in human A549 cells assessed as accumulation at sub-G0 phase at 20 nM after 24 hrs by propidium iodide staining based flow cytometry (reference value: 2 +/- 1%). It is filed as functional. Summed up:
as §2

Data set [16] deals with HT-29. Kind of data set: Downregulation of hTERT gene expression in human HT-29 cells assessed as hTERT mRNA level at 5 nM after 48 hrs by RT-PCR method (reference value: 100%). It is filed as functional. Summed up:
as §1

Data set [17] concerns A549. Kind of data set: Cell cycle arrest in human A549 cells assessed as accumulation at G2/M phase at 3 nM after 24 hrs by propidium iodide staining based flow cytometry. In kind it is functional. Summed up:
as §2

Data set [18] can be described thus: Selectivity index, ratio of IC50 for HEK293 cells to IC50 for human MCF7 cells. The conditions noted are these: HEK293 cells versus MCF7 cells.
Data set [19] is described as follows: Selectivity index, ratio of IC50 for HEK293 cells to IC50 for human HT-29 cells. The conditions noted are these: HEK293 cells versus HT-29 cells.
The nature of data set [20]: Selectivity index, ratio of IC50 for HEK293 cells to IC50 for human A549 cells. The conditions noted are these: HEK293 cells versus A549 cells.

This passage reports Activity, IC50 and selectivity ratio results from ChEMBL document CHEMBL4196091 (Eur J Med Chem, 2018).

Calls of active or inactive are those of the source. The rule behind the calls is not given here. Bounds are passed on as bounds.

The IC50 is the concentration needed to halve the response being measured. Take `COc1cc2c(c(OC)c1OC)-c1ccc(OC)c(=O)cc1[C@@H](NC(=O)c1ccc(C(C)(C)C)cc1)CC2`: the Activity in [1] is 61%; in data set [3] it was 82%; in [5], 73%; in data set [7], above 100%. The IC50 amounted to 24 nM in data set [2], 58 nM in data set [4], 32.7 nM in data set [6] and 36 nM in data set [8].
Turning to `COc1cc2c(c(OC)c1OC)-c1ccc(OC)c(=O)cc1[C@@H](NC(=O)c1ccccc1Br)CC2`, the Activity was determined as 27% in [9]; 57% in [10]; 80% in data set [11]; 47% in data set [12]; 22% in data set [13]; 50% in data set [14]. In addition, the values for the Activity in data set [15] and in data set [16] were 4% and 88%, respectively. The IC50 in data set [2] turned out to be 7.6 nM; in data set [4] it was 8.5 nM; in [6], 5.8 nM; in data set [8], 13 nM. Further, in data set [17], the result was Active.
Consider `CCCCCc1ccc(C(=O)N[C@H]2CCc3cc(OC)c(OC)c(OC)c3-c3ccc(OC)c(=O)cc32)cc1`, for which the selectivity ratio is 0.3 in [18], 0.4 in data set [19] and 1.3 in [20]. For the same compound, the IC50 in [2] came to 5.8 nM; in data set [4] it was 1.6 nM; in data set [6], 4.2 nM; in data set [8], 1.27 nM.
